Assay results published in ChEMBL document CHEMBL1687886, “N-cyclic bay-substituted perylene G-quadruplex ligands have selective antiproliferative effects on cancer cells and induce telomere damage” (J Med Chem, 2011).
Active and inactive are the calls of the source. The calls are words filed in the database; no cut-off is given here.

Tests used:
[1] = test system: BJ; assay: Induction of telomere dysfunction induced foci n human BJ cells expressing SV40 early protein EHLT assessed as increase in gamma H2AX/TRF1 co-localization by Deconvolution microscopy; assay type: functional, cell-based
Procedure, shortened: (§1)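 BJ-EHLT cells stained for TRF1 together with γ-H2AX or 53BP1 and imaged by deconvolution microscopy. Cells with four or more γ-H2AX/TRF1 foci scored as TIF positive; percentage of TIF-positive cells and mean TIFs per nucleus recorded. Mean of three experiments, SD.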

[2] = test system: BJ; assay: Induction of DNA damage response in human BJ cells expressing SV40 early region EHLT assessed as phosphorylation of gamma H2AX at 0.25 uM after 24 hrs by immunofluorescence method; assay type: functional, cell-based
Procedure, shortened: (§2)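 BJ-EHLT and BJ-hTERT fibroblasts exposed to a range of concentrations for 24 h. Fixed in 2% formaldehyde, permeabilized in 0.25% Triton X-100, immunostained for γ-H2AX and 53BP1. Percentage of positive cells scored. Three independent experiments, SD.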

[3] = test system: BJ; assay: Delocalization of POT1 protein from […] in human BJ cells expressing SV40 early protein EHLT after 72 hrs by chromatin immunoprecipitation assay; assay type: functional, cell-based
Procedure, shortened: (§3)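 BJ-EHLT cells treated 24 or 72 h. Formaldehyde-crosslinked chromatin immunoprecipitated with anti-TRF1, anti-TRF2 or anti-POT1; β-actin antibody as negative control. Precipitates blotted and probed for telomeric repeats (ALU probe as nonspecific). Densitometry gives percentage of precipitated DNA relative to input (10% and 1%). Four independent experiments, SD.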

[4] = test system: Nucleic Acid; assay: Binding affinity to human 21-TT G-quadruplex DNA structure assessed as first step association constant by electrospray ionization mass spectrometry; assay type: nucleic-acid assay
Procedure, shortened: (§4)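 ESI-MS in 150 mM ammonium acetate; DNA 5 μM final (per duplex or quadruplex unit); ligand at drug/DNA ratios 0.5 to 4. Methanol (15%) added just before injection, after binding equilibrium. K1 and K2 for 1:1 and 2:1 complexes, and % bound DNA, taken from relative peak intensities assuming equal response factors. At least three repeats.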

[5] = test system: Nucleic Acid; assay: Binding affinity to human DK66 duplex DNA structure assessed as second step association constant by electrospray ionization mass spectrometry; assay type: nucleic-acid assay; procedure, shortened: as §4
[6] = test system: HT-29; assay: Cytotoxicity against human HT-29 cells after 4 days by clonogenic assay relative to control; assay type: functional, cell-based; details: HT-29, 96 h
Procedure, shortened: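 Clonogenic survival: cells seeded at 2 × 10^5 per dish and exposed for 4 days to 0.5-2 μM. Surviving fraction taken as absolute survival of treated over control. Four experiments, each in triplicate; mean with SD.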

[7] = test system: BJ; assay: Induction of telomere dysfunction induced foci n human BJ cells expressing SV40 early protein EHLT assessed as increase in 53BP1/TRF1 co-localization by Deconvolution microscopy; assay type: functional, cell-based; procedure, shortened: as §1
[8] = test system: BJ; assay: Cell cycle arrest in human BJ cells expressing TERT assessed as accumulation at S stage at 0.5 uM after 48 hrs by propidium iodide staining based flow cytometry (reference value: 12%); assay type: ADME
[9] = test system: BJ; assay: Induction of DNA damage response in human BJ cells expressing human TERT assessed as phosphorylation of […] at 1 uM after 24 hrs by immunofluorescence; assay type: functional, cell-based; procedure, shortened: as §2
[10] = test system: BJ; assay: Cell cycle arrest in human BJ cells expressing TERT assessed as accumulation at G0/G1 stage at 0.5 uM after 96 hrs by propidium iodide staining based flow cytometry (reference value: 86%); assay type: ADME
[11] = test system: BJ; assay: Cell cycle arrest in human BJ cells expressing TERT assessed as accumulation at G2/M stage at 0.5 uM after 72 hrs by propidium iodide staining based flow cytometry (reference value: 5%); assay type: ADME
[12] = target: Telomerase reverse transcriptase (Homo sapiens, UniProt O14746); assay: Inhibition of human Telomerase activity in cell free system by TRAP assay
Procedure, shortened: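 Cell-free TRAP: protein extract incubated with compound at 1 to 50 μM so telomerase elongates the substrate oligonucleotide. Before PCR, phenol/chloroform/isoamyl-alcohol (50:49:1) extraction removes the ligand and DNA is precipitated overnight at -20 °C. Amplification uses a 36 bp ITAS; products are resolved on 12% PAGE and stained with SYBR Green. Signals are corrected by the no-extract control and normalized to untreated, giving dose-response IC50. Mean of three experiments.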

[13] = test system: BJ; assay: Induction of DNA damage response in human BJ cells expressing SV40 early protein EHLT assessed as accumulation of PCNA in S-phase by Hoechst staining based Leica deconvolution microscopic analysis; assay type: functional, cell-based
Procedure, shortened: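 BJ-EHLT cells co-immunostained for γ-H2AX and PCNA, nuclei counterstained with Hoechst, imaged by deconvolution microscopy. Percentages of γ-H2AX+/PCNA− and γ-H2AX+/PCNA+ nuclei scored. Mean of three independent experiments.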

[14] = test system: BJ; assay: Induction of DNA damage n human BJ cells expressing SV40 early protein EHLT assessed as increase in gamma-H2Ax phosphorylation at 0.5 uM; assay type: functional; procedure, shortened: as §2
[15] = test system: Nucleic Acid; assay: Binding affinity to human 21-TT G-quadruplex DNA structure assessed as bound DNA at 5:10 DNA to drug ratio by electrospray ionization mass spectrometry; assay type: nucleic-acid assay; procedure, shortened: as §4
[16] = test system: Nucleic Acid; assay: Binding affinity to human DK66 duplex DNA structure assessed as first step association constant by electrospray ionization mass spectrometry; assay type: nucleic-acid assay; procedure, shortened: as §4
[17] = test system: BJ; assay: Delocalization of TRF1 protein from […] in human BJ cells expressing SV40 early protein EHLT by chromatin immunoprecipitation assay; assay type: functional, cell-based; procedure, shortened: as §3
[18] = test system: BJ; assay: Cell cycle arrest in human BJ cells expressing TERT assessed as accumulation at S stage at 0.5 uM after 24 hrs by propidium iodide staining based flow cytometry (reference value: 21%); assay type: ADME
[19] = test system: BJ; assay: Induction of DNA damage response in human BJ cells expressing human TERT assessed as phosphorylation of gamma H2AX at 1 uM after 24 hrs by immunofluorescence; assay type: functional, cell-based; procedure, shortened: as §2
[20] = test system: Nucleic Acid; assay: Stabilization of 21-mer human F21T G4-telomeric quadruplex assessed as change in melting temperature at 1 uM by FRET assay; assay type: nucleic-acid assay
[21] = test system: Nucleic Acid; assay: Binding affinity to human DK66 duplex DNA structure assessed as bound DNA at 5:20 DNA to drug ratio by electrospray ionization mass spectrometry; assay type: nucleic-acid assay; procedure, shortened: as §4
[22] = test system: BJ; assay: Delocalization of POT1 protein from […] in human BJ cells expressing SV40 early protein EHLT after 24 hrs by chromatin immunoprecipitation assay; assay type: functional, cell-based; procedure, shortened: as §3
[23] = test system: Nucleic Acid; assay: Binding affinity to human 21-TT G-quadruplex DNA structure assessed as bound DNA at 5:5 DNA to drug ratio by electrospray ionization mass spectrometry; assay type: nucleic-acid assay; procedure, shortened: as §4
[24] = test system: BJ; assay: Antiproliferative activity against human BJ cells expressing TERT at 3 uM after 2 to 8 days by trypan blue assay; assay type: functional, cell-based; details: 0.5 uM, in the assay text read “at 0.5 uM” for “at 3 uM”
Procedure, shortened: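 Cells seeded at 5 ×10^4 per dish; compounds freshly dissolved and added to the medium 24 h after plating, at 0.5 μM or 3 μM (3 μM only for one derivative). Cell number by Coulter counting and viability by trypan blue exclusion daily, day 1 to day 8. Growth inhibition of treated vs untreated cells calculated at days 2, 4, 6 and 8. Representative experiments in quintuplicate, SD shown.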

[25] = test system: BJ; assay: Cell cycle arrest in human BJ cells expressing TERT assessed as accumulation at G2/M stage at 0.5 uM after 96 hrs by propidium iodide staining based flow cytometry (reference value: 4%); assay type: ADME
[26] = test system: BJ; assay: Induction of telomere dysfunction induced foci n human BJ cells expressing SV40 early protein EHLT assessed as increase in gamma H2AX/TRF1 co-localization at 1 uM by Deconvolution microscopy; assay type: functional; procedure, shortened: as §1

Telomerase reverse transcriptase, sequence (O14746 whole entry): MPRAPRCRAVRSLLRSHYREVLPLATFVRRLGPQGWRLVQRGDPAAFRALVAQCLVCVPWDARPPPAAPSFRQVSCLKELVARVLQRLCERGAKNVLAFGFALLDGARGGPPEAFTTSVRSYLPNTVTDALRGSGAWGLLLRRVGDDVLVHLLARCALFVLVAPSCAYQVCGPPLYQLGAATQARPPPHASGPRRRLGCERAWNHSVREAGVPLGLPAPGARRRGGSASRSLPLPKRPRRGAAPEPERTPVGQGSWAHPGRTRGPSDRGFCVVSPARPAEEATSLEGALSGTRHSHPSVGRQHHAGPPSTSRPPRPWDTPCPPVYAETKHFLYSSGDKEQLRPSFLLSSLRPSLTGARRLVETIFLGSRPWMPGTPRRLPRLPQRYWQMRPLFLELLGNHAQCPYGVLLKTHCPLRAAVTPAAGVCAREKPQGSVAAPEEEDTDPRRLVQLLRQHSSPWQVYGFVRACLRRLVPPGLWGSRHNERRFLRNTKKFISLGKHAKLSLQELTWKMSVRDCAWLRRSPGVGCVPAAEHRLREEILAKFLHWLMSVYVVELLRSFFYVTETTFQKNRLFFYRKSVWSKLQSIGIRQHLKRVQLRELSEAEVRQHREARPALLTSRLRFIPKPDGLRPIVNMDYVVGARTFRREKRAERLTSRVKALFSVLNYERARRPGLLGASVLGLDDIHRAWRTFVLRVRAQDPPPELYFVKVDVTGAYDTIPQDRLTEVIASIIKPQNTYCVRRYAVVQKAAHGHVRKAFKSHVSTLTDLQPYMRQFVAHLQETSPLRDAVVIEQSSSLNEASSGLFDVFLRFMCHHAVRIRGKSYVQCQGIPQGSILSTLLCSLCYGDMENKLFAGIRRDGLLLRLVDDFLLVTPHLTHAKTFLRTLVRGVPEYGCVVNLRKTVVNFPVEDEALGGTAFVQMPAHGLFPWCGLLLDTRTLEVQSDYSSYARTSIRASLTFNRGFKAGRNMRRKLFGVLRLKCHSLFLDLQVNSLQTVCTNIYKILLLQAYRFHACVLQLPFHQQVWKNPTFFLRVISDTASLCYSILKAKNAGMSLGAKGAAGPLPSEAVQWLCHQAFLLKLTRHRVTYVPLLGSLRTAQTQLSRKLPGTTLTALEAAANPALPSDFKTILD

**Q.** O=C1c2ccc3c4ccc5c6c(cc(N7CCCCC7)c(c7ccc(c2c37)C(=O)N1CCOCCN1CCCCC1)c64)C(=O)N(CCOCCN1CCCCC1)C5=O was tested. Which Activity [1] did it give?
**A.** Active

**Q.** And the Activity [2]?
**A.** Active

**Q.** What about the Activity [3] of the same molecule?
**A.** Active

**Q.** And the log Ks [4]?
**A.** 5.8

**Q.** What about the log Ks [5] of the same molecule?
**A.** 4.2

**Q.** And the IC50 [6]?
**A.** 1.1 µM

**Q.** And the Activity [7]?
**A.** Active

**Q.** What about the Activity [8] of the same molecule?
**A.** 14%

**Q.** What about the Activity [9] of the same molecule?
**A.** inactive

**Q.** What about the Activity [10] of the same molecule?
**A.** 96.3%

**Q.** What about the Activity [11] of the same molecule?
**A.** 5.1%

**Q.** And the IC50 [12]?
**A.** 10 µM

**Q.** And the Activity [13]?
**A.** Active

**Q.** What about the Activity [14] of the same molecule?
**A.** 50%

**Q.** What about the Activity [15] of the same molecule?
**A.** 75%

**Q.** What about the log Ks [16] of the same molecule?
**A.** 3.9

**Q.** What about the Activity [17] of the same molecule?
**A.** inactive

**Q.** What about the Activity [18] of the same molecule?
**A.** 21.1%

**Q.** And the Activity [19]?
**A.** inactive

**Q.** And the ΔTm [20]?
**A.** 23 °C

**Q.** What about the Activity [21] of the same molecule?
**A.** 21%

**Q.** And the Activity [22]?
**A.** Active

**Q.** And the Activity [23]?
**A.** 56%

**Q.** And the Activity [24]?
**A.** Non-toxic

**Q.** What about the Activity [25] of the same molecule?
**A.** 2.2%

**Q.** And the Activity [26]?
**A.** 50%
